{
  "source": "ChEMBL document CHEMBL4350961",
  "about": "“Discovery of Pyrrolo[3,2- d]pyrimidin-4-one Derivatives as a New Class of Potent and Cell-Active Inhibitors of P300/CBP-Associated Factor Bromodomain” (J Med Chem, 2019)",
  "key": {"[1]": {"tested_on": "Epidermal growth factor receptor (Homo sapiens), P00533 [L861Q]", "test": "Inhibition of recombinant human EGFR L861Q mutant (696 to end residues) at 10 uM using poly(Glu, Tyr) 4:1 as substrate measured after 40 mins in presence of [gamma33P]ATP by scintillation counting method"}, "[2]": {"molecular_target": "Tyrosine-protein kinase Fes/Fps (Homo sapiens) (UniProt P07332)", "test": "Inhibition of recombinant human FES (2 to end residues) at 10 uM using poly(Glu, Tyr) 4:1 as substrate measured after 40 mins in presence of [gamma33P]ATP by scintillation counting method"}, "[3]": {"molecular_target": "Calcium/calmodulin-dependent protein kinase type II subunit beta (Homo sapiens) (UniProt Q13554)", "sequence (Q13554 whole entry, the tested form may be a part)": "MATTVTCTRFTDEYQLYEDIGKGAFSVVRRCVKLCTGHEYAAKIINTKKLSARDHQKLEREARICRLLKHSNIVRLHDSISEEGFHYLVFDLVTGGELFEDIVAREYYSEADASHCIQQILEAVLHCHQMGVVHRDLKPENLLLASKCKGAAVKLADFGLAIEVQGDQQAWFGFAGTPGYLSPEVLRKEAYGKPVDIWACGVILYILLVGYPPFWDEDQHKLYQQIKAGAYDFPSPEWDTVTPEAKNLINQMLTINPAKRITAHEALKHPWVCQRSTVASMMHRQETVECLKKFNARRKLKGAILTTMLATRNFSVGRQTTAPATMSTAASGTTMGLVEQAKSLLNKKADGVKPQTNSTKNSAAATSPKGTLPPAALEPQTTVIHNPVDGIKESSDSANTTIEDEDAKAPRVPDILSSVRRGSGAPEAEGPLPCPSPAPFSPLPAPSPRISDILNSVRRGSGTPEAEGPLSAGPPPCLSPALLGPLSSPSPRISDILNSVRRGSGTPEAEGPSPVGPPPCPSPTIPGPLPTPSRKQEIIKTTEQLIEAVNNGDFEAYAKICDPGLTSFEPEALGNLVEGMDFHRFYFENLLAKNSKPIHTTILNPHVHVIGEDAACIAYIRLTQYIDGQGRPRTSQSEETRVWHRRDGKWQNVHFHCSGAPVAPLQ", "test": "Inhibition of recombinant full-length human CaMK2beta (1 to 315 residues) at 10 uM using calmodulin as substrate measured after 40 mins in presence of [gamma33P]ATP by scintillation counting method"}, "[4]": {"molecular_target": "Serine/threonine-protein kinase MRCK gamma (Homo sapiens) (UniProt Q6DT37)", "test": "Inhibition of recombinant human MRCKgamma at 10 uM using KKRNRTLTV as substrate measured after 40 mins in presence of [gamma33P]ATP by scintillation counting method"}, "[5]": {"molecular_target": "PAS domain-containing serine/threonine-protein kinase (Homo sapiens) (UniProt Q96RG2)", "test": "Inhibition of recombinant human PASK (995 to end residues) at 10 uM using KKLNRTLSFAEPG as substrate measured after 40 mins in presence of [gamma33P]ATP by scintillation counting method"}, "[6]": {"molecular_target": "Inhibitor of nuclear factor kappa-B kinase subunit epsilon (Homo sapiens) (UniProt Q14164)", "sequence (Q14164 whole entry)": "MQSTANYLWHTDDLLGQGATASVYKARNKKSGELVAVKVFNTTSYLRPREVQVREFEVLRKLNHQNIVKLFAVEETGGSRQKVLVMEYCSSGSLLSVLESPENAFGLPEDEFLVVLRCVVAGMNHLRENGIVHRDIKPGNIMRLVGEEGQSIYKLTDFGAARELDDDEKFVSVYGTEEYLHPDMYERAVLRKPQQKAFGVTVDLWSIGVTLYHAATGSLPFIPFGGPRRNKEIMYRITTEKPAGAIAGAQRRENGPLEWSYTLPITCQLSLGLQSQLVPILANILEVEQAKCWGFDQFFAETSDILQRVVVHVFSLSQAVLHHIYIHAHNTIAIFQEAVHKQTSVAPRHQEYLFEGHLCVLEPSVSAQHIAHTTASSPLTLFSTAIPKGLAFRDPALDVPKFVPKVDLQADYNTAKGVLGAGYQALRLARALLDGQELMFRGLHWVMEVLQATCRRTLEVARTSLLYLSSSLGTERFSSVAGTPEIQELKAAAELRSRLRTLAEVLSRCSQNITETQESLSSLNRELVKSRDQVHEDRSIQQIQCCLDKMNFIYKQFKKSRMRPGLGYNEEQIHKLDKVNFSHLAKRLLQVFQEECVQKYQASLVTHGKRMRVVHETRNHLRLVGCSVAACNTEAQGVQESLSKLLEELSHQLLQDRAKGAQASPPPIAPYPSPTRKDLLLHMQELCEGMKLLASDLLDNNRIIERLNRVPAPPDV", "test": "Inhibition of recombinant full-length human IKKepsilon at 10 uM using casein as substrate measured after 40 mins in presence of [gamma33P]ATP by scintillation counting method"}, "[7]": {"organism": "Mus musculus", "test": "Inhibition of recombinant mouse ARG M982V/A562 mutant (27 to end residues) at 10 uM using EAIYAAPFAKKK as substrate measured after 40 mins in presence of [gamma33P]ATP by scintillation counting method"}, "[8]": {"molecular_target": "SRSF protein kinase 1 (Homo sapiens) (UniProt Q96SB4)", "sequence (Q96SB4 whole entry)": "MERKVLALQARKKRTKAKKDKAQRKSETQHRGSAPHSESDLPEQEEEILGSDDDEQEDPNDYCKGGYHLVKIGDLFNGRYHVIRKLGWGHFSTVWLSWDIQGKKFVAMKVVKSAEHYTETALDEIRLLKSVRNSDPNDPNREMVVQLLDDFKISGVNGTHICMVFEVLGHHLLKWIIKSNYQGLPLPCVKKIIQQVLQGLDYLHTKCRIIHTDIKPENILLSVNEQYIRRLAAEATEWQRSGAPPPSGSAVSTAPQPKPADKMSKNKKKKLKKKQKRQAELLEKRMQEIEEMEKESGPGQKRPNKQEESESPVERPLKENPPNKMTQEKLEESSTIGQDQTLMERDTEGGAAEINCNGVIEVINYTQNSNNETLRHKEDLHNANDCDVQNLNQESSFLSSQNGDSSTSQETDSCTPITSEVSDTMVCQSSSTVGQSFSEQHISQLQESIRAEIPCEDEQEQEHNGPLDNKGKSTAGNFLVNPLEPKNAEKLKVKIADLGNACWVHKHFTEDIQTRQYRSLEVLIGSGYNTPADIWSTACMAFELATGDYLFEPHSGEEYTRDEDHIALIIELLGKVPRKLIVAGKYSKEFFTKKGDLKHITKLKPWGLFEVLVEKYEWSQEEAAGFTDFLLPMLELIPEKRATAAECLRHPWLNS", "test": "Inhibition of human SRPK1 (2 to end residues) using RSRSRSRSRSRSRSR as substrate measured after 40 mins in presence of [gamma33P]ATP by scintillation counting method", "how_it_was_run": "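Kinase panel of 422 kinases screened by Eurofins KinaseProfiler at a single test-compound concentration of 10 µM.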"}, "[9]": {"molecular_target": "Tyrosine-protein kinase TXK (Homo sapiens) (UniProt P42681)", "sequence (P42681 whole entry)": "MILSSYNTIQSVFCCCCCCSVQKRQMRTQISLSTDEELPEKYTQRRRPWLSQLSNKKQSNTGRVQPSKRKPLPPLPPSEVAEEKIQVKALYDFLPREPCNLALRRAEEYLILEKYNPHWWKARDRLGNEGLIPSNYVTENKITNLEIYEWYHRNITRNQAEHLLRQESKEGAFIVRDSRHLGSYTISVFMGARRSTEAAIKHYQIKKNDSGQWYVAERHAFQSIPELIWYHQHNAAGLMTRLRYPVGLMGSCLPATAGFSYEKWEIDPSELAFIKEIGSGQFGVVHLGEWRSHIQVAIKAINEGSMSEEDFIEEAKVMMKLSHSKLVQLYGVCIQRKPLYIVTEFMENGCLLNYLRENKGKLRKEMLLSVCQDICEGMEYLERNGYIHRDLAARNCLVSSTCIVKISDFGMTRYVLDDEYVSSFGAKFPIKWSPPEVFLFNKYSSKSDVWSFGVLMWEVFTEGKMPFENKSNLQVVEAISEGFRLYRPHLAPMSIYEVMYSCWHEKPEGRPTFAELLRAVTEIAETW", "test": "Inhibition of human Txk (256 to end residues) using GEEPLYWSFPAKKK as substrate measured after 40 mins in presence of [gamma33P]ATP by scintillation counting method"}, "[10]": {"molecular_target": "Serine/threonine-protein kinase DCLK2 (Homo sapiens) (UniProt Q8N568)", "test": "Inhibition of recombinant human DCAMKL2 (376 to end residues) at 10 uM using KKLNRTLSFAEPG as substrate measured after 40 mins in presence of [gamma33P]ATP by scintillation counting method"}, "[11]": {"molecular_target": "Ephrin type-A receptor 3 (Homo sapiens) (UniProt P29320)", "sequence (P29320 whole entry)": "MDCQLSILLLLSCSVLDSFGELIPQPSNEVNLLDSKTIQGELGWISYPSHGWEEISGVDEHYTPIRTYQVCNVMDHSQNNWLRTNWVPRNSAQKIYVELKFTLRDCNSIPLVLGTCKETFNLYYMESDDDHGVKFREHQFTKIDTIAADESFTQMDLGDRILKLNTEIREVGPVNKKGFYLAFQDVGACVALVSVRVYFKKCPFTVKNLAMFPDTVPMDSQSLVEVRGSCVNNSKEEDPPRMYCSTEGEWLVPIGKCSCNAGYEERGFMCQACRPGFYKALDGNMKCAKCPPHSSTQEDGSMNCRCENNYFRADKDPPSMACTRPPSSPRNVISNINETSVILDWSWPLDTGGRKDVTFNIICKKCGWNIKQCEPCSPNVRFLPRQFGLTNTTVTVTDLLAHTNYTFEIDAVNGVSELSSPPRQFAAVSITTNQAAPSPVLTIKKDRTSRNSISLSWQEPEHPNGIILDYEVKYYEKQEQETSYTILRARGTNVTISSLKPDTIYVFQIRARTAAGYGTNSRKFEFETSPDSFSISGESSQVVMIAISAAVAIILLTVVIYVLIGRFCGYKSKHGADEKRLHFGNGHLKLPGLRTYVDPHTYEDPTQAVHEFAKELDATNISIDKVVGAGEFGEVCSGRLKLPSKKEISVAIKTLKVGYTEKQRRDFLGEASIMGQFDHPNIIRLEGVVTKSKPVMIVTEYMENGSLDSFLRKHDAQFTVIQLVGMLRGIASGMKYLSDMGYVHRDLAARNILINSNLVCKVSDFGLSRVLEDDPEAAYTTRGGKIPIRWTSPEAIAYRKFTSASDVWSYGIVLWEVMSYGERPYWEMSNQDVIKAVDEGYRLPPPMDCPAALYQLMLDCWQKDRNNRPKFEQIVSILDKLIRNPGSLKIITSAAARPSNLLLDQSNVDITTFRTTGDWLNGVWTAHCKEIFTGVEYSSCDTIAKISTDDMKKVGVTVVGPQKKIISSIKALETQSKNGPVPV", "test": "Inhibition of recombinant human EphA3 (578 to end residues) at 10 uM using poly(Glu, Tyr) 4:1 as substrate measured after 40 mins in presence of [gamma33P]ATP by scintillation counting method"}, "[12]": {"molecular_target": "Serine/threonine-protein kinase NIM1 (Homo sapiens) (UniProt Q8IY84)", "sequence (Q8IY84 whole entry)": "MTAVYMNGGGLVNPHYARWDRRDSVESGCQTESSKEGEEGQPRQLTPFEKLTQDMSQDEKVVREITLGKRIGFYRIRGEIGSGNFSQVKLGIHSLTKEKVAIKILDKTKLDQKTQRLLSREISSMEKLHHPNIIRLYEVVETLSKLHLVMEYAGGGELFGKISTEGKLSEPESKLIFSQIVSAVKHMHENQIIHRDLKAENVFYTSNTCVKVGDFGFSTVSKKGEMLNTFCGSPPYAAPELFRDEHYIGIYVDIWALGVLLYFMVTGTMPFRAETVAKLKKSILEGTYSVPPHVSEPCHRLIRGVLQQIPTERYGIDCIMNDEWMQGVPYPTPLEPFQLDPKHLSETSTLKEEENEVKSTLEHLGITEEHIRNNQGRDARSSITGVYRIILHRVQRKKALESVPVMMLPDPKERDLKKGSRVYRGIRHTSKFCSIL", "test": "Inhibition of recombinant full-length human NIM1 at 10 uM using KKKVSRSGLYRSPSMPENLNRPR as substrate measured after 40 mins in presence of [gamma33P]ATP by scintillation counting method"}, "[13]": {"molecular_target": "Mitogen-activated protein kinase kinase kinase kinase 1 (Homo sapiens) (UniProt Q92918)", "sequence (Q92918 whole entry, looked up, the tested form may be a part)": "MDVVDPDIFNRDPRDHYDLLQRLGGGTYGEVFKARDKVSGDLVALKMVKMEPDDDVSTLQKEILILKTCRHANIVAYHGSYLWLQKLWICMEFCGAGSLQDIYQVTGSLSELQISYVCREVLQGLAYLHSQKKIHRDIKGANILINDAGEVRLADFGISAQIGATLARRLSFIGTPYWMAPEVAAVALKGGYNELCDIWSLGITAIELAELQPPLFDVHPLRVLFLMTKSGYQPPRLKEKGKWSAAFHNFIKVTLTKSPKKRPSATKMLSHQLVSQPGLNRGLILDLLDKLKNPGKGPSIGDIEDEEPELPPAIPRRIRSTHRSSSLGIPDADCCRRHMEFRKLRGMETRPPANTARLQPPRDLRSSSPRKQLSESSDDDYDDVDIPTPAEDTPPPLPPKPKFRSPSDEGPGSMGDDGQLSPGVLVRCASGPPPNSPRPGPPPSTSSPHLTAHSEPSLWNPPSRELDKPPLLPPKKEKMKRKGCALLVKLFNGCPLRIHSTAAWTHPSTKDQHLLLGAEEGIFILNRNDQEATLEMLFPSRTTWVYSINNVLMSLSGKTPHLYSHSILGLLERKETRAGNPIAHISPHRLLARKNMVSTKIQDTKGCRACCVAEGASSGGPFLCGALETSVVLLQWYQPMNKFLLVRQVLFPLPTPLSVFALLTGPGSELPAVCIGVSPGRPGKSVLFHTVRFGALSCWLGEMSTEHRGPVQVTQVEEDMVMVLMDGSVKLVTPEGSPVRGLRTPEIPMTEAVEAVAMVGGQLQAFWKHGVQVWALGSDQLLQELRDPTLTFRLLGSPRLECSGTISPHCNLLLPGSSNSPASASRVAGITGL", "test": "Inhibition of recombinant human HPK1 (1 to 346 residues) at 10 uM using myelin basic protein as substrate measured after 40 mins in presence of [gamma33P]ATP by scintillation counting method"}, "[14]": {"tested_on": "Angiopoietin-1 receptor (Homo sapiens), Q02763 [Q939H,Q940H,R849W]", "test": "Inhibition of human Tie2 Q939H/Q940H/R849W mutant (771 to end residues) using EFPIYDFLPAKKK as substrate measured after 40 mins in presence of [gamma33P]ATP by scintillation counting method"}, "[15]": {"test": "AUC (0 to infinity) in Sprague-Dawley rat at 10 mg/kg, po administered via gavage by LC-MS/MS analysis", "format": "ADME, organism-based", "parameters": "dose 10 mg/kg, route oral, time infinity", "details": "in vivo", "how_it_was_run": "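Serial jugular blood samples taken at designated times and spun to plasma at 4 ℃. Plasma mixed with acetonitrile holding internal standard, then LC-MS/MS. Parameters from noncompartmental fitting.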"}, "[16]": {"molecular_target": "Peregrin (Homo sapiens) (UniProt P55201)", "test": "Binding affinity to human partial length BRPF1 (E627 to G740 residues) expressed in bacterial expression system at 1 uM by BROMOscan assay", "how_it_was_run": "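BROMOscan bromodomain cross-screen run by an outside service, compound at 1 µM against 32 recombinant bromodomains. Binding given as percent of control.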"}, "[17]": {"molecular_target": "Ephrin type-A receptor 5 (Homo sapiens) (UniProt P54756)", "test": "Inhibition of recombinant human EphA5 (655 to 956 residues) at 10 uM using poly(Glu, Tyr) 4:1 as substrate measured after 40 mins in presence of [gamma33P]ATP by scintillation counting method"}, "[18]": {"tested_on": "Phosphorylase b kinase gamma catalytic chain, liver/testis isoform (Homo sapiens), P15735 [F290L]", "test": "Inhibition of recombinant human PhKgamma2 F290L mutant (1 to 301 residues) at 10 uM using KKLNRTLSFAEPG as substrate measured after 40 mins in presence of [gamma33P]ATP by scintillation counting method"}, "[19]": {"molecular_target": "Macrophage colony-stimulating factor 1 receptor (Homo sapiens) (UniProt P07333)", "test": "Inhibition of recombinant human FMS (538 to end residues) at 10 uM using KKKSPGEYVNIEFG as substrate measured after 40 mins in presence of [gamma33P]ATP by scintillation counting method"}, "[20]": {"molecular_target": "Death-associated protein kinase 1 (Homo sapiens) (UniProt P53355)", "test": "Inhibition of recombinant human DAPK1 (1 to 296 residues) at 10 uM using KKLNRTLSFAEPG as substrate measured after 40 mins in presence of [gamma33P]ATP by scintillation counting method"}, "[21]": {"molecular_target": "Inhibitor of nuclear factor kappa-B kinase subunit alpha (Homo sapiens) (UniProt O15111)", "test": "Inhibition of recombinant full-length human IKKalpha (959 to end residues) at 10 uM using peptide substrate measured after 40 mins in presence of [gamma33P]ATP by scintillation counting method"}},
  "note": "Calls of active or inactive are those of the source. The rule behind the calls is not given here.",
  "data": [
    {"smiles": "CN1C[C@H](Nc2nc3cc[nH]c3c(=O)n2C)C[C@H](c2ccc3c(c2)OCCO3)C1", "values": [
      {"measurement": "inhibition", "setting": "[1]", "value": "inactive"},
      {"measurement": "inhibition", "setting": "[2]", "value": "inactive"},
      {"measurement": "inhibition", "setting": "[3]", "value": "inactive"},
      {"measurement": "inhibition", "setting": "[4]", "value": "inactive"},
      {"measurement": "inhibition", "setting": "[5]", "value": "inactive"},
      {"measurement": "inhibition", "setting": "[6]", "value": "inactive"},
      {"measurement": "inhibition", "setting": "[7]", "value": "inactive"},
      {"measurement": "inhibition", "setting": "[8]", "value": "inactive"},
      {"measurement": "inhibition", "setting": "[9]", "value": "inactive"},
      {"measurement": "inhibition", "setting": "[10]", "value": "inactive"},
      {"measurement": "inhibition", "setting": "[11]", "value": "inactive"},
      {"measurement": "inhibition", "setting": "[12]", "value": "inactive"},
      {"measurement": "inhibition", "setting": "[13]", "value": "inactive"},
      {"measurement": "inhibition", "setting": "[14]", "value": "inactive"},
      {"measurement": "AUC(0-inf)", "setting": "[15]", "value": 2490, "unit": "ng·h/mL"},
      {"measurement": "Activity", "setting": "[16]", "value": "Active"},
      {"measurement": "inhibition", "setting": "[17]", "value": "inactive"},
      {"measurement": "inhibition", "setting": "[18]", "value": "inactive"},
      {"measurement": "inhibition", "setting": "[19]", "value": "inactive"},
      {"measurement": "inhibition", "setting": "[20]", "value": "inactive"},
      {"measurement": "inhibition", "setting": "[21]", "value": "inactive"}
    ]}
  ]
}
